Source: ChEMBL document CHEMBL1156788, “A 1,8-naphthyridone derivative targets the HIV-1 Tat-mediated transcription and potently inhibits the HIV-1 replication” (J Med Chem, 2010)
Converted amounts (≈) assume the structure as drawn. The source made the active and inactive calls.

Columns and labels:
[1] = Selectivity index, ratio of CC50 for human MT4 cells to EC50 for HIV1 3B; format: toxicity, cell-based; details: read-out: Ratio CC50/EC50
Summary of the method: (§1)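 MT-4 cells at 6 × 10^5 cells/mL, mock- or virus-infected with HIV-1 IIIB or HIV-2 ROD at 100-300 CCID50, with serial 5-fold compound dilutions in triplicate. After 5 days, viability read by MTT at 540 and 690 nm, using the median OD of three wells. EC50 = 50% protection from viral cytopathic effect; CC50 = 50% reduction of OD540 in mock-infected cells. SI = CC50/EC50; mean ± SD of ≥2 experiments.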

[2] = Cytotoxicity against human MT4 cells by MTT assay; format: cell-based; summary of the method: as §1
[3] = system: Human immunodeficiency virus 2; experiment: Antiviral activity against HIV2 ROD in human MT4 cells assessed as protection against virus-induced cytopathogenicity by MTT assay; format: functional, organism-based; details: Human immunodeficiency virus 2, ISOLATE ROD; summary of the method: as §1
[4] = system: Human immunodeficiency virus 1; experiment: Antiviral activity against HIV1 3B in human MT4 cells assessed as protection against virus-induced cytopathogenicity by MTT assay; format: functional, organism-based; details: Human immunodeficiency virus 1, 3B; summary of the method: as §1
[5] = Selectivity index, ratio of CC50 for human MT4 cells to EC50 for HIV2 ROD; format: toxicity, cell-based; details: read-out: Ratio CC50/EC50; summary of the method: as §1
[6] = Cytotoxicity against human PBMC by MTT assay; format: cell-based; details: in the assay text read “trypan blue exclusion method” for “MTT assay”
Summary of the method: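 Cytotoxicity in PHA-stimulated PBMCs read by trypan blue exclusion; CC50 = concentration reducing viability of mock-infected cells by 50%. Mean ± SD of at least two experiments.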

[7] = system: Human immunodeficiency virus 1; experiment: Antiviral activity against HIV1 in human U1 cells assessed as inhibition of TNF-alpha-stimulated viral expression measured by p24 production; format: functional, organism-based; details: Human immunodeficiency virus 1, U1
Summary of the method: (§2)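 Latently infected OM-10.1 and U1 cells at 5 × 10^5 cells/mL preincubated 2 h with or without compound, then stimulated with TNF-α 1 ng/mL or PMA 0.02 μM. After 2 days at 37 °C, p24 in supernatant measured by ELISA; viability assessed in parallel by MTT. EC50 = 50% reduction of p24; mean ± SD of ≥3 experiments.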

[8] = Selectivity index, ratio of CC50 for human Jurkat cells to EC50 for HIV1; format: toxicity, cell-based; details: read-out: Ratio CC50/EC50
[9] = system: Human immunodeficiency virus 1; experiment: Antiviral activity against HIV1 3B in human MT4 cells assessed as inhibition of p24 protein production measured delay in infection up to 18 hrs by time-of addition experiment; format: functional, organism-based; details: in the assay text read “up to 10 hrs” for “up to 18 hrs”
Summary of the method: (§3)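 Time-of-addition assay. MT-4 cells infected with HIV-1 IIIB at moi 0.5 to synchronize replication. Compounds added at various times from 0 to 25 h post-infection; p24 antigen in supernatant measured by ELISA at 31 h p.i. Reference drugs AZT and ritonavir were given at 100× their MT-4/MTT IC50.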

[10] = Cytotoxicity against human Jurkat cells by MTT assay; format: cell-based
[11] = system: Human immunodeficiency virus 1; experiment: Antiviral activity against HIV1 3B in human MT4 cells assessed as inhibition of p24 protein production measured delay in infection up to 5 hrs by time-of addition experiment; format: functional, organism-based; details: in the assay text read “up to 10 hrs” for “up to 5 hrs”; summary of the method: as §3
[12] = Selectivity index, ratio of CC50 for TNF-alpha-stimulated human U1 cells to EC50 for HIV1; format: toxicity, cell-based; details: read-out: Ratio CC50/EC50
Summary of the method: (§4)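 OM-10.1 or U1 cells at 5 × 10⁵ cells/mL were preincubated with compound for 2 h, then stimulated with TNF-α 1 ng/mL or PMA 0.02 μM. After 2 days at 37 °C, supernatant p24 was measured by ELISA for EC50, and parallel cultures were read by MTT for CC50. SI = CC50/EC50. Mean ± SD of at least three experiments.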

[13] = Selectivity index, ratio of CC50 for human MT4 cells to EC50 for HIV1 3B mutant after 60 passage resistance selection by MTT assay; format: toxicity, cell-based; details: read-out: Ratio CC50/EC50
[14] = Cytotoxicity against human HuT78 by MTT assay; format: cell-based; details: HuT78 cells
Summary of the method: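 Chronically infected HuT-78 cells; CC50 defined as the concentration reducing cell viability by 50%, measured by the MTT method. Mean ± SD of at least three separate experiments.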

[15] = Selectivity index, ratio of CC50 for PMA-stimulated human OM10.1 cells to EC50 for HIV1; format: toxicity; details: read-out: Ratio CC50/EC50; summary of the method: as §4
[16] = Cytotoxicity against PMA-stimulated human U1 cells by MTT assay; format: cell-based; summary of the method: as §2
[17] = system: Human immunodeficiency virus 1; experiment: Antiviral activity against HIV1 in human HeLa cells assessed as inhibition of Tat-mediated transcription after 24 hrs by LTR-driven luciferase reporter assay; format: functional, organism-based
Summary of the method: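 HeLa clone carrying an HIV-1 LTR-luciferase reporter, activated with subsaturating Tat or left without Tat for basal promoter activity. Cells incubated with increasing compound concentrations; luciferase measured in cell lysates 24 h after treatment. Controls were DMSO vehicle, untreated cells and flavopiridol at 10 μM.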

[18] = Selectivity index, ratio of CC50 for TNF-alpha-stimulated human OM10.1 cells to EC50 for HIV1; format: toxicity; details: read-out: Ratio CC50/EC50; summary of the method: as §4
[19] = system: Human immunodeficiency virus 1; experiment: Antiviral activity against HIV1 3B in human […] cells assessed as inhibition of p24 production; format: functional, organism-based; details: Human immunodeficiency virus 1, 3B
Summary of the method: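 Chronically infected HuT-78 cells washed with PBS and pelleted three times, then 200000 cells per 1 mL seeded with test compound at set concentrations. Grown 44 h; supernatant p24 measured by ELISA. EC50 = 50% reduction of p24 production; mean ± SD of at least three separate experiments. Nevirapine and ritonavir included as controls.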

[20] = system: Human immunodeficiency virus 1; experiment: Antiviral activity against HIV1 3B mutant in human MT4 cells assessed as protection against virus-induced cytopathogenicity by MTT assay; format: functional, organism-based; details: Human immunodeficiency virus 1, 3B
Summary of the method: (§5)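 Virus added at 100-300 CCID50 to MT-4 cells (6 × 10⁵ cells/mL) together with serial 5-fold compound dilutions, triplicate wells. Viability read by MTT after 5 days at 540 and 690 nm, using the median OD of three wells. EC50 is the concentration giving 50% protection from virus-induced cytopathic effect. Mean ± SD of at least two experiments.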

[21] = Cytotoxicity against PMA-stimulated human OM10.1 cells by MTT assay; format: cell-based; summary of the method: as §2
C8166T = experiment: Antiviral activity against integrase deficient Simian virus 40/HIV-1 chimera (n/N.Tag.oriT) virus in human C8166T cells assessed as inhibition of viral replication; format: functional, cell-based
Summary of the method: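 C8166 T-cells were infected with HIV-1 NL4.3 or N/N.Tag.oriT and exposed to a range of compound concentrations. p24 in the supernatant was measured relative to untreated controls (100%). Toxicity was read in parallel by MTT.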

[22] = system: Human immunodeficiency virus 1; experiment: Antiviral activity against HIV1 in human Jurkat cells assessed as inhibition of GFP expression by flow cytometry; details: Human immunodeficiency virus 1, Jurkat
[23] = system: Human immunodeficiency virus 1; experiment: Antiviral activity against HIV1 in human U1 cells assessed as inhibition of PMA-stimulated viral expression measured by p24 production; format: functional, organism-based; details: Human immunodeficiency virus 1, U1; summary of the method: as §2
[24] = Cytotoxicity against TNF-alpha-stimulated human OM10.1 cells by MTT assay; format: cell-based; summary of the method: as §2
[25] = Selectivity index, ratio of CC50 for PMA-stimulated human U1 cells to EC50 for HIV1; format: toxicity, cell-based; details: read-out: Ratio CC50/EC50; summary of the method: as §4
[26] = Selectivity index, ratio of CC50 for human MT4 cells to EC50 for HIV1 3B mutant; format: toxicity, cell-based; details: read-out: Ratio CC50/EC50
Summary of the method: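 SI = CC50 in mock-infected MT-4 cells (MTT, 5 days) divided by EC50 against the selected mutant in the MT-4 MTT cytopathicity assay.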

[27] = Selectivity index, ratio of CC50 for human PBMC to EC50 for HIV1
Summary of the method: (§6)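 PBMCs from healthy donors isolated by density centrifugation and stimulated 3 days with PHA. Blasts washed, plated at 2 × 10^5 per well with serial compound dilutions and infected with HIV at 1000 CCID50/mL. Medium and compound refreshed at day 4; p24 in supernatant measured by ELISA at day 7. EC50 = 50% inhibition of p24; SI = CC50/EC50.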

[28] = Cytotoxicity against TNF-alpha-stimulated human U1 cells by MTT assay; format: cell-based; summary of the method: as §2
[29] = system: Human immunodeficiency virus 1; experiment: Antiviral activity against HIV1 in human OM10.1 cells assessed as inhibition of PMA-stimulated viral expression measured by p24 production; format: functional, organism-based; summary of the method: as §2
[30] = system: Human immunodeficiency virus 1; experiment: Antiviral activity against HIV1 3B in human MT4 cells assessed as inhibition of p24 protein production measured delay in infection up to 10 hrs by time-of addition experiment; format: functional, organism-based; summary of the method: as §3
[31] = system: Human immunodeficiency virus 1; experiment: Antiviral activity against HIV1 in human PBMC assessed as inhibition of p24 protein production by MTT assay; format: functional, organism-based; details: in the assay text read “by ELISA” for “by MTT assay”; summary of the method: as §6
[32] = system: Human immunodeficiency virus 1; experiment: Antiviral activity against HIV1 3B mutant in human MT4 cells assessed as protection against virus-induced cytopathogenicity after 60 passage resistance selection by MTT assay; format: functional, organism-based; details: Human immunodeficiency virus 1, 3B; summary of the method: as §5
[33] = system: Human immunodeficiency virus 1; experiment: Antiviral activity against HIV1 in human OM10.1 cells assessed as inhibition of TNF-alpha-stimulated viral expression measured by p24 production; format: functional, organism-based; summary of the method: as §2

Cn1cc(C(=O)O)c(=O)c2ccc(N3CCN(c4ccccn4)CC3)nc21
selectivity ratio [1]: 16
CC50 [2]: 9.93 µg/mL (≈ 27.2 µM)
EC50 [3]: 0.55 µg/mL (≈ 1.51 µM)
EC50 [4]: 0.62 µg/mL (≈ 1.7 µM)
selectivity ratio [5]: 18

Cn1cc(C(=O)O)c(=O)c2ccc(N3CCN(c4cccc(C(F)(F)F)c4)CC3)nc21
selectivity ratio [1]: < 1
CC50 [2]: 0.41 µg/mL (≈ 0.948 µM)
EC50 [3]: > 0.41 µg/mL
EC50 [4]: > 0.41 µg/mL
selectivity ratio [5]: < 1

Cn1cc(C(=O)O)c(=O)c2ccc(N3CCN(c4nc5ccccc5s4)CC3)nc21
CC50 [6]: 10.3 µg/mL (≈ 24.5 µM)
EC50 [7]: 0.003 µg/mL (≈ 0.00712 µM)
selectivity ratio [8]: 44
Activity [9]: Active
CC50 [10]: 15.1 µg/mL (≈ 35.9 µM)
Activity [11]: Active
selectivity ratio [1]: 457
selectivity ratio [12]: 330
selectivity ratio [13]: 1420
CC50 [2]: 12.1 µg/mL (≈ 28.6 µM)
CC50 [14]: > 10 µg/mL
selectivity ratio [15]: 189
EC50 [3]: 0.02 µg/mL (≈ 0.0475 µM)
CC50 [16]: 2.67 µg/mL (≈ 6.33 µM)
EC50 [4]: 0.03 µg/mL (≈ 0.0712 µM)
Activity [17]: Dose-dependent effect
selectivity ratio [18]: 422
EC50 [19]: 0.032 µg/mL (≈ 0.0759 µM)
EC50 [20]: 0.019 µg/mL (≈ 0.0451 µM)
CC50 [21]: 0.75 µg/mL (≈ 1.78 µM)
Activity (C8166T): Active
EC50 [22]: 0.34 µg/mL (≈ 0.807 µM)
EC50 [23]: 0.002 µg/mL (≈ 0.00475 µM)
CC50 [24]: 1.27 µg/mL (≈ 3.01 µM)
selectivity ratio [25]: 1330
selectivity ratio [26]: 1280
Ratio CC50/EC50 [27]: 17
CC50 [28]: 0.99 µg/mL (≈ 2.35 µM)
EC50 [29]: 0.004 µg/mL (≈ 0.00949 µM)
Activity [30]: Active
EC50 [31]: 0.6 µg/mL (≈ 1.42 µM)
EC50 [32]: 0.017 µg/mL (≈ 0.0403 µM)
selectivity ratio [5]: 522
EC50 [33]: 0.003 µg/mL (≈ 0.00712 µM)

Cn1cc(C(=O)O)c(=O)c2ccc(N3CCN(c4nccs4)CC3)nc21
selectivity ratio [1]: > 40
CC50 [2]: > 125 µg/mL
EC50 [3]: 0.922 µg/mL (≈ 2.48 µM)
EC50 [4]: 3.15 µg/mL (≈ 8.48 µM)
selectivity ratio [5]: > 136
